Only some compounds are listed: those with a hit (about 1.8% of all), similar ones and a draw of the others.
pCIP destab = p/CIP protein destabilization; Q05BA5; F442A p/CIP-EGFP cells, EGFP fluorescence, 16 h; decrease of EGFP signal, % at 10 µM; 290,000 tested, 0.01% active;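 active = EGFP signal decrease of at least 30% at 10 µM or well 3 SD below plate mean, unless failing retest; inactive = the rest, including hits failing retest or dose response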
APOBEC3G inh = inhibitors of human APOBEC3G DNA deaminase. Q9HC16. recombinant A3G, ssDNA deamination FAM/TAMRA fluorescence. inhibition, % at 20 µM. 330,000 tested, 0.28% active;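 active = inhibition of at least 40% at 20 µM, with no more than 30% in the related APOBEC3A deaminase screen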;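 also: plate controls were DMSO wells with A3G for no effect and wells lacking A3G enzyme for full effect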
Tb MetRS inh = blocks T. brucei methionyl-tRNA synthetase activity; purified T. brucei MetRS, ATP depletion, Kinase-Glo luminescence; inhibition, % at 11.9 µM; 360,000 tested, 0.4% active;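 active = inhibition above a per-plate cutoff of the control wells' mean inhibition plus 3 SD, cut at about 5.5% in these data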;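 also: 0% = DMSO wells median and 100% = median of wells with control inhibitor compound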
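Material – parasite MetRS enzyme · Medium – HEPES-MgCl2-KCl buffer plus DTT, spermine, BSA, pyrophosphatase · Reagent – ATP, methionine and E. coli bulk tRNA substrates · Times – 15 min enzyme-compound preincubation, 2 h reaction, 10 min detection, 25 °C · Measured by – luminescence of leftover ATP · Evaluation – percent inhibition relative to median high and low control wells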
PHOSPHO1 inh = blocks human PHOSPHO1 phosphatase activity; recombinant PHOSPHO1, absorbance phosphatase assay; inhibition, % at 13.3 µM; 290,000 tested, 1.1% active; in the data active = inhibition above about 60%
APOBEC3A inh = inhibitors of human APOBEC3A DNA deaminase; recombinant A3A, FAM/TAMRA ssDNA deamination fluorescence; P31941; 330,000 tested, 0.41% active; inhibition, % at 20 µM;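 active = at least 40% inhibition at 20 µM here, with at most 30% in a related deaminase screen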;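 also: plate controls were A3A with DMSO for no effect and wells lacking A3A enzyme for full effect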
APOBEC3A confirm = confirmation of human APOBEC3A DNA deaminase inhibitors; shares compounds with APOBEC3A inh; recombinant A3A, ssDNA deaminase UDG fluorescence assay; inhibition, % at 20 µM; 1,400 tested, 63% active;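 active = inhibition reaching a set limit, 80% of the first screen's cutoff, at 20 µM in any replicate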;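 also: plate controls were DMSO wells with A3A for no effect and wells lacking A3A enzyme for full effect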
UDG ctr A3A = UDG inhibition in APOBEC3A counter-screen; shares compounds with APOBEC3A inh; AID 504714; UDG counterscreen, FAM/TAMRA uracil oligo fluorescence; 1,000 tested, under 10 active; inhibition, % at 20 µM; call rule not given here
The depositor's hits bear a star; . = not tested or not shown.

SMILES | pCIP destab | APOBEC3G inh | Tb MetRS inh | PHOSPHO1 inh | APOBEC3A inh | APOBEC3A confirm | UDG ctr A3A
CCSc1nc2ccc(N3C(=O)C4C5C=CC(C5)C4C3=O)cc2s1 (stereo not given) | -15 | 5 | 1 | 6 | 60* | 20 | .
O=C(O)/C(=C\c1ccc(Cl)c([N+](=O)[O-])c1)c1ccc(S(=O)(=O)N2CCCCC2)s1 | -13 | 0 | 0 | 32 | 4 | . | .
CCN1C(=NCCOC)N[C@@H](c2cccc(C(F)(F)F)c2)C(C(=O)OC)=C1C | . | 14 | 0 | . | 45* | 80* | -2
CCc1cc(=O)oc2cc(C)cc(OC(C)C(=O)NCc3ccccn3)c12 (stereo not given) | -11 | -6 | 0 | 27 | -3 | . | .
C/C(=N\OCC(=O)N/N=C/c1ccc(C)cc1O)c1cccs1 | 4 | -7 | -1 | 45 | 51* | -3 | 1
Cc1cccc(C)c1Nc1n[nH]c(=S)s1 | . | . | 0 | . | . | . | .
CCNC(=O)C1(C)CCN(C(=O)c2ccc(OC)cc2OC)C1 (stereo not given) | . | . | 0 | . | . | . | .
COc1ccc(OCC(=O)N(Cc2ccco2)C2CCS(=O)(=O)C2)cc1 (stereo not given) | -7 | -3 | -1 | 15 | 0 | . | .
O=C1CN=C(Nc2ccccc2Cl)N1Cc1ccc2c(c1)OCO2 | -7 | -1 | -2 | -4 | 96* | -6 | 9
Clc1ccc(Sc2oc(/C=N/n3cnnc3)cc2Br)cc1 | -7 | 25 | 0 | 84* | 43* | 72* | -4
O=C1CC(C2CCCO2)C(=O)N1c1ccccc1 (stereo not given) | -9 | 1 | 0 | -13 | 1 | . | .
O=C(NCc1ccccc1)C(CCc1ccccc1)n1c(=O)c(-c2ccccc2)nc2ccccc21 (stereo not given) | . | . | 0 | . | . | . | .
C=CC#CC1(O)CC(C)[N+](C)(C)CC1C (stereo not given) | 12 | 28 | 0 | -144 | 56* | 71* | -1
CCN1CCN(c2ccccc2NC(=O)c2ccc(-n3cccn3)cc2)CC1 | . | 9 | 0 | . | 46* | 28 | .
Cc1ccc(/C=C2/NC(=O)N(Cc3ccccc3)C2=O)s1 | -5 | -1 | -1 | 14 | 1 | . | .
C[C@H](CO)N1C[C@H](C)[C@H](CN(C)Cc2ccncc2)Oc2ccc(NC(=O)Nc3ccc(C(F)(F)F)cc3)cc2CC1=O | . | -3 | -1 | . | 0 | . | .
CN(c1ccccc1C(=O)N1CCc2ccccc2C1)S(C)(=O)=O | -2 | -4 | 0 | -47 | -1 | . | .
COc1ccc(C2=NN(C(=O)CN3CCOCC3)C(c3nc4ccccc4[nH]3)C2)cc1 (stereo not given) | 1 | 1 | 1 | 48 | 4 | . | .
O=C(NCCc1c[nH]c2ccccc12)C(=O)Nc1cc2c3c(c1)CC(=O)N3CCC2 | . | 3 | 0 | . | 4 | . | .
CC(C)(C)C(=O)NC(=S)Nc1cc(C(=O)O)ccc1Cl | -58 | -4 | -2 | -3 | -4 | . | .
CC(O)/C=C/c1cccc[n+]1C (stereo not given) | -11 | 27 | 0 | 84* | 60* | 80* | 6
Cc1cccnc1NC(=O)CN1C(=O)COc2ccc(Cl)cc21 | 3 | 17 | 0 | . | 69* | 59* | -1
Cc1cccc2cc(=O)[nH]c(C)c12 | -2 | 18 | 0 | -30 | 40* | 7 | .
CCc1cc(=O)oc2cc(C)c(CN3CCCC3)c(O)c12 | -5 | 17 | -1 | 4 | 41* | 54* | .
CCc1noc(C)c1C(=O)NNC(=O)c1cc(OC)cc(OC)c1 | . | 0 | 0 | . | 3 | . | .
SMILES | pCIP destab | APOBEC3G inh | Tb MetRS inh | PHOSPHO1 inh | APOBEC3A inh | APOBEC3A confirm | UDG ctr A3A
COc1cnn(-c2ccc(Br)cc2)c(=O)c1SCc1ccccc1 | 4 | -5 | 0 | 12 | -2 | . | .
CCn1c(SCc2nc3sc(C(=O)O)c(C)c3c(=O)[nH]2)nc2ccccc21 | 0 | 65 | 1 | 26 | 79 | . | .
O=C(CSc1ccc2nnc(-c3cccc(F)c3)n2n1)N1CCCc2ccccc21 | -2 | -11 | -1 | -21 | -8 | . | .
COC(=O)c1cc2oc(C)cc2n1CC(=O)N(C)c1ccccc1 | 2 | -6 | 0 | -3 | -2 | . | .
CC[N+](CC)(CC)CCOc1cccc(OCC[N+](CC)(CC)CC)c1OCC[N+](CC)(CC)CC | . | 20 | -1 | . | 75* | 92* | -3
COC(=O)c1cccc(NC(=S)NC(C)C)c1 | 5 | -11 | 0 | -19 | -6 | . | .
Cc1cc(C(=O)CSc2nnc(-c3ccccc3)n2C)c(C)n1C | -2 | -6 | 0 | 24 | -5 | . | .
Cn1c(N)c(C(=O)COC(=O)COc2ccc(C#N)cc2)c(=O)n(C)c1=O | 1 | -8 | 0 | 37 | 92* | 3 | 5
CCCn1c(=O)c2sccc2n2c(CCCC(=O)NCc3ccco3)nnc12 | -9 | 15 | 1 | 29 | 46* | 34* | .
CC[N+](CC)(CC)CCOc1ccc(/C=C/c2ccccc2)cc1 | . | 11 | 0 | . | 49* | 76* | -2
CCn1c(COc2ccc(OC)cc2)nnc1SCc1nc2ccccc2c(=O)[nH]1 | 2 | -4 | . | -16 | -2 | . | .
Cc1cc2nc3s/c(=C/c4ccc(-c5ccccc5C(=O)O)o4)c(=O)n3c2cc1C | -70 | 4 | -1 | 46 | 16 | . | .
CCSC1=NC(=O)/C(=C2/C=Cc3ccccc3N2CC)S1 | -10 | 21 | 4 | -29 | 40* | 18 | .
O=c1c2cc3ccccc3nc2ncn1CCc1ccc(Cl)cc1 | . | . | 0 | . | . | . | .
Cc1nn(-c2ccc(Cl)cc2)c(NC(=O)C(C)C)c(-c2ccccc2)c1=O | -17 | -4 | 0 | 8 | 1 | . | .
CCOC(=O)N1CCC(NC(=O)C2CCCN(C(=O)N3CCOc4ccccc43)C2)CC1 (stereo not given) | 6 | -6 | -2 | -8 | 54* | -4 | -1
O=C(CCN1C(=O)COc2ccccc21)NCc1ccco1 | -13 | -1 | 0 | 29 | 64* | 7 | 5
COc1ccc(NC(=O)COC(=O)COc2ccc(Br)cc2)cc1 | 1 | -6 | 1 | 28 | 3 | . | .
Cc1cccc(NS(=O)(=O)c2ccc(-c3ccc(=O)[nH]n3)o2)c1 | 4 | 4 | 0 | 12 | 3 | . | .
COc1ccc(/C=N/NC(=O)C(C)Sc2ccccn2)cc1[N+](=O)[O-] (stereo not given) | 3 | 11 | 0 | 13 | 49* | 65* | 12
Cc1cccc(C2c3[nH]c4ccccc4c3CCN2C(=O)c2cc(C(C)C)nc(N)n2)n1 (stereo not given) | -13 | -5 | -1 | 68* | -2 | . | .
CCN(CC)CCNC(=O)c1ccc(NC(=O)C2CC(=O)N(c3ccc4c(c3)OCCO4)C2)cc1 (stereo not given) | . | 5 | 0 | . | 48* | 52* | -4
